Screens: PubChem, several laboratories
A selection: hits, their analogues and other compounds. The true share with any hit is near 4.6%.
NALP1 yeast inh = blocks the NALP1 inflammasome reconstituted in yeast; S. cerevisiae NALP1/ASC/caspase-1 growth, X-gal OD620, 72 h; inhibition, % at 10 µM; actives 0.61% (n = 280,000); in the data active means inhibition mostly above about 24%, no sharp cut-off; inactive means mostly below about 32%
Arr AP2 block = human beta-arrestin and AP2 interaction inhibition. FITC-arrestin peptide / GST-AP2 beads, flow cytometry; AP2 beta2 appendage carries R879A mutation. inhibition, % at 10 µM. actives 0.31% (n = 340,000). AID 504490;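 active means inhibition above a set limit, near 3 SD of compounds lacking own fluorescence, cut at about 54% in these data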;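 further: plate controls were DMSO wells for no effect and 5 µM unlabelled arrestin peptide for full effect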
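Material – GST-tagged AP2 beta2-adaptin appendage (R879A) on 4 µm glutathione beads · Probe or stimulus – fluorescein-tagged arrestin peptide at 50 nM final · Timing – 12 min plus 1 h, RT · Detection – bead flow cytometry, FITC channel · Read-out basis – inhibition as reduced fluorescein signal on beads, percent · Medium – PBS plus Tween 20 (0.05%) and BSA (0.1%)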
ALR inh = human ALR oxidase inhibition via reduced H2O2; actives 3.8% (n = 290,000); purified ALR, DTT oxidation, H2O2 HRP-luminol luminescence; inhibition, % (test concentration not listed);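 active means mean replicate inhibition above about 79%, with every replicate also reaching it, limit read from the data; inconclusive means only one of the two criteria met; inactive means mean below limit and not every replicate reaching it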
Pemphigus Ab inh = inhibitors of pemphigus antibody binding to human desmoglein-3. actives 0.48% (n = 310,000). P32926. DSG3-coupled beads, scFv-anti-DSG3-GFP binding, flow cytometry; stronger effect = lower value. binding (percent of control), % at 10 µM. AID 588358;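 active means binding more than 3 SD below its plate's average and above zero; inconclusive means below that plate limit but binding exactly zero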;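 further: hits lower antibody fragment binding to DSG3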
Target sequence (P32926 whole entry, looked up, the tested form may be a part): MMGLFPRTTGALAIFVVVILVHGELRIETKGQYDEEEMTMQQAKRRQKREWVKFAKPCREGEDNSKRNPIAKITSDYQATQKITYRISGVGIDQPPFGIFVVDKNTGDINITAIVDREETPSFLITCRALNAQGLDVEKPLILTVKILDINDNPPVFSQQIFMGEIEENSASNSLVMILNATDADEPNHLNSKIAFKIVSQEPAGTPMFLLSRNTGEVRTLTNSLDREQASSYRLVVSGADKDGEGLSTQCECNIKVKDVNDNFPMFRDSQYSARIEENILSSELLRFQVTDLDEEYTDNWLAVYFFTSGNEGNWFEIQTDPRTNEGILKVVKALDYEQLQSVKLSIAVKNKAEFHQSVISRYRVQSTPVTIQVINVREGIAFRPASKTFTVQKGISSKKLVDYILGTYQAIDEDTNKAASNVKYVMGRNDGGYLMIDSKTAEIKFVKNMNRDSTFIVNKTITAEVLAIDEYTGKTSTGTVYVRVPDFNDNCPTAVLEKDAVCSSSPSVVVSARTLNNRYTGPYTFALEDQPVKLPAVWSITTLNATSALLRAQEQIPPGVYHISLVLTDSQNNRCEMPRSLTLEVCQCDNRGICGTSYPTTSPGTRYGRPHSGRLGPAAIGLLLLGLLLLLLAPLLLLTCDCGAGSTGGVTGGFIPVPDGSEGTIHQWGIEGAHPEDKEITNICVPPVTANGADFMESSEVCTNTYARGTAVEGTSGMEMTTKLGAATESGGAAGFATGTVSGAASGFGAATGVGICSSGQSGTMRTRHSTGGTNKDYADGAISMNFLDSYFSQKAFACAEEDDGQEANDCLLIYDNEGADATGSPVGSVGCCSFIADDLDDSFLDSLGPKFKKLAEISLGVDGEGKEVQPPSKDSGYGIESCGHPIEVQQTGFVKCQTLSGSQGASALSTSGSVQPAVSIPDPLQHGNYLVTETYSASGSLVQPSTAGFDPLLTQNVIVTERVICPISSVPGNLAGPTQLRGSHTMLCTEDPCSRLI
PolyA inh = blocks polyadenylation in yeast reporter cells; S. cerevisiae SKY197-pL101 polyadenylation reporter, beta-gal luminescence; efflux-impaired pdr1/pdr3 knockout yeast; score 100 = 6 SD above DMSO; AID 1875; actives 0.02% (n = 300,000); activity score, % at 12 µM;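 active means lowest replicate activity score at least 50, where 100 means six control SD above control mean; inconclusive means lowest score under 50 but half or more replicates reach 50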;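 further: yeast exposed to compound for 9 h at 30 °C; higher score means more reporter readthrough which indicates perturbed polyadenylation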
NALP3 yeast inh = inhibitors of NALP3 inflammasome in yeast | Yeast reconstituted NLRP3/ASC/caspase-1, beta-gal luminescence, 24 h | AID 2825 | actives 0.39% (n = 330,000) | inhibition, % at 10 µM;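 active means inhibition of 50% or more; inactive means inhibition below 50%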;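 further: plate controls were induced DMSO wells for no effect and uninduced yeast grown without galactose for full effect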
Active calls of the source: *; ? = inconclusive; . = not tested or not shown.

SMILES	NALP1 yeast inh	Arr AP2 block	ALR inh	Pemphigus Ab inh	PolyA inh	NALP3 yeast inh
CC1CCCN(C(=O)c2ccc(NS(=O)(=O)c3cccc([N+](=O)[O-])c3)cc2)C1 (configuration not stated)	.	-4	-9	99	-13	-8
Cc1csc(SCCn2c(N3CCN(c4ccccc4)CC3)nc3c2c(=O)[nH]c(=O)n3C)n1	-6	0	98*	111	4	8
COc1ccc(C(=O)CSc2nnc(Cn3cnc4ccccc43)o2)cc1	-2	-14	-41	.	16	-3
CC(OC(=O)CNC(=O)C12CC3CC(CC(C3)C1)C2)C(=O)Nc1ncc(Cl)cc1Cl (configuration not stated)	40*	-12	-7	102	16	-6
COc1ccc(N2C(=O)CC(N(C)CCc3ccc(OC)c(OC)c3)C2=O)cc1 (configuration not stated)	41*	1	8	103	-9	20
O=C(O)c1ccc(N/N=C/C2=C(N3CCOCC3)C(=C\c3ccccc3)/CC2)cc1	-5	42	97*	89	-9	-11
CN(CC(=O)Nc1cccc(F)c1)C(=O)COc1cccc2c1OC(C)(C)C2	32*	8	5	.	8	5
O=C(NC(=O)c1ccc(Cl)cc1)OC1CCCCC1	23	29	.	111	-10	-10
COc1ccc(OC)c(NC(=O)Cc2coc3ccc4ccccc4c23)c1	14	2	-6	109	-23	27
CCN(CC)c1ccc(S(=O)(=O)N2CCOCC2)cc1NC(=O)CNCc1cccc(Cl)c1	.	33	.	98	.	.
CCC(OC(=O)CN1C(=O)C(=O)c2ccccc21)C(=O)Nc1ccccc1OC (configuration not stated)	12	27	.	99	4	2
CC(/C=N/n1c(-c2ccc(C)cc2)n[nH]c1=S)=C\c1ccco1	27	0	97*	.	-9	9
COc1cc(/C=N/Nc2nc3ccccc3[nH]2)ccc1O	-8	15	100*	82	2	-14
Nc1cccc2cccc([N+](=O)[O-])c12	.	22	.	90	.	.
NC(=O)c1ccc(NC(=O)CSc2cn(CC(=O)N3CCOCC3)c3ccccc23)cc1	13	5	99*	.	4	5
O=C(O)c1c(C(=O)N2N=C3/C(=C/c4ccccc4)CCCC3C2c2ccccc2)cccc1[N+](=O)[O-] (configuration not stated)	-8	30	-1	107	1	4
Cc1[nH]c2ccc(C(=O)Nc3ccncc3)cc2c1C	14	-1	.	109	-15	17
O=c1cc(-c2ccc(O)cc2)oc2cc(O)c([C@@H]3O[C@H](CO)[C@@H](O)[C@H](O)[C@H]3O)c(O)c12	.	-3	.	101	.	-13
CCC(=O)NC1=C(NC(C)c2ccccc2)C(=O)c2ccccc2C1=O (configuration not stated)	28	4	-29	100	-5	7
Cc1[nH]oc(=O)c1N=Nc1c(Cl)cccc1Cl	38	16	92*	.	-109	-1
COc1cccc(-c2csc(NNC(=O)c3cccs3)n2)c1	.	-1	96*	96	1	11
CCCCCCCCN1[C@@H](CC(=O)O)c2ccc(C(F)(F)F)cc2S1(=O)=O	.	0	97*	104	-6	11
Cc1ccc(C2N(c3ccc(F)cc3)C(=O)C3CCCN32)cc1 (configuration not stated)	44*	-7	13	110	-3	9
COc1ccc(NC(=O)CS(=O)(=O)Cc2nc(-c3ccc(C)cc3)oc2C)cc1	45*	9	-2	106	-13	-3
O=C(CCCn1c(=O)[nH]c2ccsc2c1=O)Nc1ccc(F)cc1	-4	-1	3	104	3	-5
SMILES	NALP1 yeast inh	Arr AP2 block	ALR inh	Pemphigus Ab inh	PolyA inh	NALP3 yeast inh
Cc1ccc(C(=O)CC(C(=O)O)c2cn(CCC#N)c3ccccc23)cc1 (configuration not stated)	-14	-4	96*	109	.	1
CC(=O)c1cccc(NC(=O)CSc2nnc(C(C)N(C)C)n2Cc2ccccc2)c1 (configuration not stated)	12	3	.	.	0	4
O=C(c1ccco1)N1CCN(c2ccc(F)cc2)CC1	-3	2	38	108	-8	-13
COC(=O)C1=CN(c2ccc(F)cc2)C=C(C(=O)OC)C1c1ccc(O)cc1	24	10	-4	92	1	16
COC(=O)c1ccc(NC(=O)c2cc(-c3ccccn3)nc3ccccc23)cc1	7	-4	.	4.9*	-7	-14
Cc1cc(NC(=O)c2sc(Nc3ccc(F)cc3)nc2N)no1	0	-5	97*	.	12	1
COc1ccc(N2CCN(C(=O)C3(C)CC3(Cl)Cl)CC2)cc1 (configuration not stated)	18	35	99*	106	13	2
C=CCOc1cccc(/C=N/NC(=O)CN2CCCCC2)c1	7	-17	0	114	9	0
O=C1SCCN1N=Cc1ccc([N+](=O)[O-])o1	.	5	.	92	.	.
Cc1oc(-c2ccccc2F)nc1CS(=O)CC(=O)NCc1ccc(Cl)cc1 (configuration not stated)	-8	-2	59	-12*	16	3
CCOc1ccc(NC(=O)CSc2nc(=O)n(CCCN3CCOCC3)c3c2CCC3)cc1	.	11	97*	99	-16	21
Clc1ccc(CN2C3=NCCN3c3ccccc32)cc1Cl	22	-14	98*	105	-4	-2
COc1ccc(-c2n[nH]c(=S)n2Cc2ccco2)cc1	-2	-17	97*	97	35	17
COc1ccc(C(CNC(=O)COc2cccc(C(F)(F)F)c2)N2CCCC2)cc1 (configuration not stated)	.	19	-6	111	.	15
COc1ccc(C2(CNC(=O)c3ccc(C)cc3)CCOCC2)cc1	13	-9	5	94	-1	3
O=C(Nc1ccc(Br)cc1)c1cc(-c2ccncc2)nc2ccccc12	.	3	-1	108	.	14
O/N=C(\COc1ccccc1O)c1ccccc1	17	3	77*	105	-24	27
CCOc1ccc(C2C(C(=O)c3ccc(C)o3)=C(O)C(=O)N2c2cc(C)on2)cc1OC (configuration not stated)	-9	-2	3	90	9	14
Cc1cccc(C)c1NC(=O)c1cnccn1	.	12	-4	116	7	13
Cc1ccc(C=NNc2nc3c([nH]2)c(=O)n(C)c(=O)n3C)cc1	.	33	.	108	.	.
N#C/C(=N\Nc1ccc(S(=O)(=O)N2CCOCC2)cc1)C(N)=S	-14	5	?	94	1	21
Cc1cccc(N2C(=O)C(O)=C(C(=O)c3cccs3)C2c2ccccc2)n1 (configuration not stated)	-14	-1	-17	112	-2	14
COc1ccc(C(=O)N2CCCC(Nc3ccc(C)c(C)c3)C2)cc1F (configuration not stated)	10	2	95*	102	0	13
CSc1nc(N)nc2c1ncn2CC(=O)NCCCc1ccccc1	.	5	.	106	.	-7
COc1ccc(/C=C2\SC(=S)N(C(C)C(=O)NC3C=CS(=O)(=O)C3)C2=O)cc1 (configuration not stated)	5	2	98*	97	-27	8
